Laboratory results: PMC5589077 (ACS chemical neuroscience, 2015)
Several values for one entry are separate records, joined by “and”; a condition that tells them apart may be missing. Equal entries are not always repeated. Where two headings read alike, the source gives them in different places.

What was measured:
α6β2*-nAChR [1] = settings: rat striatal synaptosomes; cited from earlier work
α4β2*-nAChR [2] = settings: monkey striatal synaptosomes, cited from earlier work
α6β2*-nAChR [3] = settings: read-out: Ki, striatal α6β2*-nAChR; monkey; cited from earlier work
α4β2*-nAChR [4] = settings: rat striatal synaptosomes, cited from earlier work
α6β2*-nAChR [5] = settings: monkey striatal synaptosomes; cited from earlier work
mouse [6] = settings: cited from earlier work
mouse [7] = settings: cited from earlier work; for activity in tail-flick test given intrathecally: intrathecally 10 μg/mouse
DAD4 = DAD4 (Homo sapiens, UniProt P21917); assay: off-target radioligand binding assay; settings: 10 μM
5HT2A = 5HT2A (Homo sapiens, UniProt P28223); assay: off-target radioligand binding assay; settings: 10 μM
DAD2 = DAD2 (Homo sapiens, UniProt P14416); assay: off-target radioligand binding assay; settings: 10 μM
α4β2*-nAChR [8] = type: cell-based, mouse; settings: for max (% nic) dopamine release, res α4β2: 10 μM (+) PHT or 100 μM (−) PHT compared to 10 μM nic response
μ opioid receptor = μ opioid receptor (Homo sapiens, UniProt P35372); assay: off-target radioligand binding assay; settings: 10 μM
rat α4β2-nAChR = rat α4β2-nAChR (Rattus norvegicus, UniProt P09483+P12390); type: cell-based; settings: for antagonism (% of EC50 ACh remaining) α4β2: 100 μM compound, ACh 70 μM; for IC50: read-out: antagonism, IC50 α4β2, vs EC50 ACh 70 μM
ICR mice [9] = assay: blockade of nicotine-induced CPP; type: in vivo, mouse; settings: 15 min before nicotine 0.5 mg/kg s.c.
Outline: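 Male ICR mice, 8–10 weeks old, n = 8 per group, in an unbiased three-chamber CPP. Day 1: 5 min habituation, then a 15 min baseline, with the paired side randomised. Days 2–4: two 20 min sessions daily, ≥5 h apart, nicotine 0.5 mg/kg s.c. (saline, free base) versus saline. Test compound or vehicle s.c. 15 min before nicotine. Day 5 retest.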

κ opioid receptor = κ opioid receptor (Homo sapiens, UniProt P41145); assay: off-target radioligand binding assay; settings: 10 μM
rat α3β4-nAChR = rat α3β4-nAChR (Rattus norvegicus, UniProt P04757+P12392); type: cell-based; settings: for antagonism (% of EC50 ACh remaining) α3β4: 100 μM compound, ACh 200 μM; for IC50: read-out: antagonism, IC50 α3β4, vs EC50 ACh 200 μM
NET = NET (Homo sapiens, UniProt P23975); assay: off-target radioligand binding assay; settings: 10 μM
Outline: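 Inhibition of specific [125I]RTI-55 binding to the norepinephrine transporter, with test compound at 10 μM. The screen was run by a NIDA drug-discovery program contractor.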

SERT = SERT (Homo sapiens, UniProt P31645); assay: off-target radioligand binding assay; settings: 10 μM
5HT1A = 5HT1A (Homo sapiens, UniProt P08908); assay: off-target radioligand binding assay; settings: 10 μM
rat α7-nAChR = rat α7-nAChR (Rattus norvegicus, UniProt Q05941); type: cell-based; settings: for antagonism (% of EC50 ACh remaining) α7: 100 μM compound, ACh 300 μM; for IC50: read-out: antagonism, IC50 α7, vs EC50 ACh 300 μM
mouse [10] = settings: cited from earlier work; remark: listed apart in the source
DAD1 = DAD1 (Homo sapiens, UniProt P21728); assay: off-target radioligand binding assay; settings: 10 μM
5HT2C = 5HT2C (Homo sapiens, UniProt P28335); assay: off-target radioligand binding assay; settings: 10 μM
α6β2*-nAChR in α5KO = α6β2*-nAChR in α5KO (Mus musculus, UniProt Q9ERK7+Q9R0W9); type: cell-based; settings: for max (% nic) dopamine release, α6β2 in α5KO: 10 μM (+) PHT or 100 μM (−) PHT compared to 10 μM nic response; for EC50: read-out: EC50 dopamine release, α6β2 in α5KO, α5KO mice
α4β2-nAChR = settings: cited from earlier work
DAD3 = DAD3 (Homo sapiens, UniProt P35462); assay: off-target radioligand binding assay; settings: 10 μM
DAT = DAT (Homo sapiens, UniProt Q01959); assay: off-target radioligand binding assay; settings: 10 μM
ICR mice [11] = assay: conditioned place preference; type: in vivo, mouse
Outline: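 Test compound given s.c. 15 min before conditioning, in an unbiased three-chamber CPP. Male ICR mice, 8–10 weeks old, n = 8 per group. Baseline day 1: 5 min habituation, 15 min test. Then 3 days of twice-daily 20 min sessions, ≥5 h apart; test on day 5. Score: drug-paired-side time after minus before conditioning; mean ± SEM, p < 0.05 versus vehicle.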

α6β2*-nAChR [12] = biological target: T1, α6β2*-nAChR (Mus musculus, UniProt Q9ERK7+Q9R0W9); settings: read-out: binding Ki, α6β2; [125I]epibatidine; striatum and olfactory tubercle membranes from α4KO mice
mouse [13] = settings: cited from earlier work; remark: listed apart in the source
nAChRs = settings: cited from earlier work; for Ki: read-out: Ki for inhibition of [3H]epibatidine binding to nAChRs
[14] = 62 receptor/enzyme screen; type: binding; settings: 10 μM
Outline: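 Profiling in a 62-target radioligand and enzyme panel. Test compound was run at 100 nM and 10 000 nM, in duplicate. The work was done by a contractor to the NIDA Addiction Treatment Discovery Program.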

α6β2*-nAChR [15] = biological target: T1, α6β2*-nAChR; type: cell-based; settings: for max (% nic) dopamine release, sens α6β2: 10 μM (+) PHT or 100 μM (−) PHT compared to 10 μM nic response
α4β2*-nAChR in α5KO = α4β2*-nAChR in α5KO (Mus musculus, UniProt O70174+Q9ERK7); type: cell-based; settings: for max (% nic) dopamine release, α4β2 in α5KO*: 10 μM (+) PHT or 100 μM (−) PHT compared to 10 μM nic response; for EC50: read-out: EC50 dopamine release, α4β2 in α5KO*, α5KO mice
δ opioid receptor = δ opioid receptor (Homo sapiens, UniProt P41143); assay: off-target radioligand binding assay; settings: 10 μM
[16] = percentage of the Emax for acetylcholine

Chain of rat α3β4-nAChR (P12392 21-495): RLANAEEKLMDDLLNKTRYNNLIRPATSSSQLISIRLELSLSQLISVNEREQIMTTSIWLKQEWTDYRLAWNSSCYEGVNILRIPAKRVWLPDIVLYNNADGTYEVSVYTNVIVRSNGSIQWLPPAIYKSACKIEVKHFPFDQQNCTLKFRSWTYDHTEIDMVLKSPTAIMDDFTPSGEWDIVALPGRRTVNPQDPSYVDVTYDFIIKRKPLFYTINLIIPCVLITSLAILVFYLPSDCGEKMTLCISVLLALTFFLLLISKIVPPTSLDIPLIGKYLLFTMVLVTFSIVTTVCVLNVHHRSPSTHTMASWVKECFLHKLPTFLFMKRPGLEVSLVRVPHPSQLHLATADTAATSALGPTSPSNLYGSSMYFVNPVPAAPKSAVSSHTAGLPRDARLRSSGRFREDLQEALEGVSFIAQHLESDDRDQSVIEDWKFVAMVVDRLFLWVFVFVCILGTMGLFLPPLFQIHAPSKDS
Chain of rat α3β4-nAChR (P04757 26-499): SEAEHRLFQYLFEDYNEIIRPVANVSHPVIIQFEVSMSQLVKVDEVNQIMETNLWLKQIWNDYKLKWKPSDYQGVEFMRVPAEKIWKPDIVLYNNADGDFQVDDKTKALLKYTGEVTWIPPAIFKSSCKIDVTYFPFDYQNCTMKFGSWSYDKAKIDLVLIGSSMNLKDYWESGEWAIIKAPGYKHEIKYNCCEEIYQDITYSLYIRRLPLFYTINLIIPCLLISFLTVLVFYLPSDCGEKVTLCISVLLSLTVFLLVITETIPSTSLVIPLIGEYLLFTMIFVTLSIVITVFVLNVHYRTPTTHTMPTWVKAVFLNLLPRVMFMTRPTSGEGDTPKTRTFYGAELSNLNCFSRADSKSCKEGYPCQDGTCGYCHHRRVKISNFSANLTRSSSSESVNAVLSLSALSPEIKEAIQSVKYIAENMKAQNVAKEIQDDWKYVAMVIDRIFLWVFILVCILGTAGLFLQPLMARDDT
Chain of α6β2*-nAChR in α5KO (Q9R0W9 26-494): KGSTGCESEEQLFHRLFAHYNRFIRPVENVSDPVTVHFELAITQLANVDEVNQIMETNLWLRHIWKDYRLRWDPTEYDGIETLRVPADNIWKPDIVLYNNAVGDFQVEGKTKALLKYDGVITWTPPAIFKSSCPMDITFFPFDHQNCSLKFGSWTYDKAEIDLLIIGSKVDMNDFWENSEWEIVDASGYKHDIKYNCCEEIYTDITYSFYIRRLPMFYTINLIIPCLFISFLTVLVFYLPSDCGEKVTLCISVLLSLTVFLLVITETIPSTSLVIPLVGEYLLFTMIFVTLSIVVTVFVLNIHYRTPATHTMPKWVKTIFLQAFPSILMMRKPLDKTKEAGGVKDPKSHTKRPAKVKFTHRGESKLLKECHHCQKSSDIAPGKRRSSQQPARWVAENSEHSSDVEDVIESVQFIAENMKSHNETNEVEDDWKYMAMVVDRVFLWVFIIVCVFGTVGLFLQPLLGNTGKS
Chain of α6β2*-nAChR in α5KO (Q9ERK7 26-501): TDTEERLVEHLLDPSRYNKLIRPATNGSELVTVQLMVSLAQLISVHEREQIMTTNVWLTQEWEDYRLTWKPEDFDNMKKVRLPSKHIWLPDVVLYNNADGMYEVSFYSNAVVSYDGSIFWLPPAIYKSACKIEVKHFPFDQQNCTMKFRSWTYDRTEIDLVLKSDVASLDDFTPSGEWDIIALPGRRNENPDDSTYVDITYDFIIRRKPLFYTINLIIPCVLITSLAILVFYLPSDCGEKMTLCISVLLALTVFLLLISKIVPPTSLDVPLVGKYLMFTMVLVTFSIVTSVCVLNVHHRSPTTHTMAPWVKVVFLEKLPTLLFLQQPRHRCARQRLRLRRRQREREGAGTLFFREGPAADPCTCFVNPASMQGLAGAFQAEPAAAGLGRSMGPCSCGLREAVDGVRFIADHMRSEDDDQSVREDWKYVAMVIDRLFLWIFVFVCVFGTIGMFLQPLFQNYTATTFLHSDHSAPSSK
Chain of rat α4β2-nAChR (P12390 25-500): as the sequence (Q9ERK7 26-501) above, with T350A, M371V, Q379R, A383T, L387P, M391V, I449V, S468P counted along it
Chain of rat α4β2-nAChR (P09483 31-630): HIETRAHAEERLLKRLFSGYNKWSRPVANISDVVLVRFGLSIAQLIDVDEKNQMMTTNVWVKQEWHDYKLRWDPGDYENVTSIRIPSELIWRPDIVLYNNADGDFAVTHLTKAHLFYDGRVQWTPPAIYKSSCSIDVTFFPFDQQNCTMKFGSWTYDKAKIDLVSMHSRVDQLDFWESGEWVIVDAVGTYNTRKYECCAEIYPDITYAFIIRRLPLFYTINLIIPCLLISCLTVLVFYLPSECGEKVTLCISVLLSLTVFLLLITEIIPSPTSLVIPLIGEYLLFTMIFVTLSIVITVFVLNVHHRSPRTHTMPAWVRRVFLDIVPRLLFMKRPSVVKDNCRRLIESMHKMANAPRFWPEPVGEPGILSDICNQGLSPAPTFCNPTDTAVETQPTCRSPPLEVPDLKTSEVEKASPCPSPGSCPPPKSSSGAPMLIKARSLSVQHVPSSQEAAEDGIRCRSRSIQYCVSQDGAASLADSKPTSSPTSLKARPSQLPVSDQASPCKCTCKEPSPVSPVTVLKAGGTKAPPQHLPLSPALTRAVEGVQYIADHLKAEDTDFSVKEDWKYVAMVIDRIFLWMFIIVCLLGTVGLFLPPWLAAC
Chain of α4β2*-nAChR (Q9ERK7 26-501): as the sequence (Q9ERK7 26-501) above
Chain of α4β2*-nAChR (O70174 31-629, further chain): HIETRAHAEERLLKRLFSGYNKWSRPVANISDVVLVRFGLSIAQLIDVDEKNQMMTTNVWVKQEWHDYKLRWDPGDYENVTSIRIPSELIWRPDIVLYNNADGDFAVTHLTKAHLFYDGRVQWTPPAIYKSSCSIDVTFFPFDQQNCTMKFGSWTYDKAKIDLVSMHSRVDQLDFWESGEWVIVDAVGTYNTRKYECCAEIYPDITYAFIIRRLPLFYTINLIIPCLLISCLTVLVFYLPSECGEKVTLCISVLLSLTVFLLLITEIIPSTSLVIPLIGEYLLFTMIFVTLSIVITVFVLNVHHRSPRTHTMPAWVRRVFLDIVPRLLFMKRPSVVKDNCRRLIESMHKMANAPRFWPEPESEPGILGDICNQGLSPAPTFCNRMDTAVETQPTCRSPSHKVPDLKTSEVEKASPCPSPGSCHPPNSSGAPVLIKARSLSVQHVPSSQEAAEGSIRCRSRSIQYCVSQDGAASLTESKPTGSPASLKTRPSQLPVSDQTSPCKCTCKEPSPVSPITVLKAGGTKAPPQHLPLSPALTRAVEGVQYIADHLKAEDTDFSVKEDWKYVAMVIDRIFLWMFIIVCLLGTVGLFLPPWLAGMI
T1 sequence (Q9ERK7 26-501): as the sequence (Q9ERK7 26-501) above
T1 sequence (Q9R0W9 26-494): as the sequence (Q9R0W9 26-494) above
Chain of rat α7-nAChR (Q05941 23-502): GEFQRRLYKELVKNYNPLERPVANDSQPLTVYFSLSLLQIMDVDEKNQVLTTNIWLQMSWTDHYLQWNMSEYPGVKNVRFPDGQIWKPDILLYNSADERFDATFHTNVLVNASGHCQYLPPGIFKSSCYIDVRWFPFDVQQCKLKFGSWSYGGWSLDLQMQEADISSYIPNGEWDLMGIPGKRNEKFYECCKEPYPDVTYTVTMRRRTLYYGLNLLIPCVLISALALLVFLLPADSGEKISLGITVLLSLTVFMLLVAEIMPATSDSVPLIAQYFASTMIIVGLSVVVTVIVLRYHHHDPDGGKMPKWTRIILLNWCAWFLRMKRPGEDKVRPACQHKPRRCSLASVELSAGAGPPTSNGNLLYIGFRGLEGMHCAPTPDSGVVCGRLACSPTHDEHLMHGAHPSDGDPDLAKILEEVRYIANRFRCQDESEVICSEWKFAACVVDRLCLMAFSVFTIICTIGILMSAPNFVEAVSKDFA
Chain of α4β2*-nAChR in α5KO (O70174 31-629): as the sequence (O70174 31-629, further chain) above
Chain of α4β2*-nAChR in α5KO (Q9ERK7 26-501): as the sequence (Q9ERK7 26-501) above
Chain of SERT (P31645 whole entry, species assumed): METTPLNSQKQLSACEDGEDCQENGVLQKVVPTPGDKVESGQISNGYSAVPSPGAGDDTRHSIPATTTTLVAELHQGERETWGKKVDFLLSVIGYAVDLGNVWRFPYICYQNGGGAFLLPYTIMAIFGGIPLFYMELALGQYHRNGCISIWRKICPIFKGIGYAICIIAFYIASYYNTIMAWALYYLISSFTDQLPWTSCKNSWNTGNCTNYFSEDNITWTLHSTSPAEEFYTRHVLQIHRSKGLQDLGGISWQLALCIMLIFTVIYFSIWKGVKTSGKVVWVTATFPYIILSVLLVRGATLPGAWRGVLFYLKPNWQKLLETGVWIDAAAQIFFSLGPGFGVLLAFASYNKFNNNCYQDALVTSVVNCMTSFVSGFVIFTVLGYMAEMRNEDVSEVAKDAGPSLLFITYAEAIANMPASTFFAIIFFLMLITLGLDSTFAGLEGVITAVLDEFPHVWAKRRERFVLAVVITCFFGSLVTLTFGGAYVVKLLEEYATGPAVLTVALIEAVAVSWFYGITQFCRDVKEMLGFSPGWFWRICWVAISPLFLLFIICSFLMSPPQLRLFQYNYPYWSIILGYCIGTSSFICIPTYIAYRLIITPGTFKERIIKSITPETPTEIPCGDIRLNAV
Chain of DAD1 (P21728 whole entry): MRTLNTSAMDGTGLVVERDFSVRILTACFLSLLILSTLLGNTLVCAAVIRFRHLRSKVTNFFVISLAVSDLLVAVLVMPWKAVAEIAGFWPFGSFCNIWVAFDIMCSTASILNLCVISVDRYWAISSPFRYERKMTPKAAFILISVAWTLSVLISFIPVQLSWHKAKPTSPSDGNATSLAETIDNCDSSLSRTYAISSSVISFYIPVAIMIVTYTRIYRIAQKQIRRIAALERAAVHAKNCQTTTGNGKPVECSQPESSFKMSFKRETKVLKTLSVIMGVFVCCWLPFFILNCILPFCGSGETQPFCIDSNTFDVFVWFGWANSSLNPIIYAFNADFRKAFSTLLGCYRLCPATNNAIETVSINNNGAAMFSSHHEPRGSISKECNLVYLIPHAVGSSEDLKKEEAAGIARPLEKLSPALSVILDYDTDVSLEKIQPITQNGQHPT

c1cnc2cc3c(cc2n1)[C@@H]1CNC[C@H]3C1 [varenicline, 6,7,8,9,10-Tetrahydro-6,10-methano-6H-pyyrazino[2,3-h][3]benzazepine]
maximal efficacy at α6β2-nAChR (α6β2*-nAChR [1]): 49% | Emax, α4β2*-nAChR (α4β2*-nAChR [2]): […] | EC50 (α4β2*-nAChR [2]; read-out: EC50, α4β2*-nAChR-mediated [3H]DA-release): […] | Ki (α6β2*-nAChR [3]): 0.13 nM | maximal efficacy at α4β2-nAChR (α4β2*-nAChR [4]): […] | EC50 (α4β2*-nAChR [4]; read-out: EC50, α4β2*-nAChR-mediated [3H]DA release): […] | Emax, α6β2*-nAChR (α6β2*-nAChR [5]): 13%

Pyrido[3,4]homotropane [(+)-PHT]
antinociceptive (agonist) activity in hot-plate test (mouse [6]): no antinociceptive activity | activity in tail-flick test given intrathecally (mouse [7]): no antinociceptive activity | antinociceptive (agonist) activity in tail-flick test (mouse [7]; mouse): no antinociceptive activity | activity in radioligand binding assay, DAD4 (DAD4): inactive | activity in radioligand binding assay, 5HT2A (5HT2A): inactive | activity in radioligand binding assay, DAD2 (DAD2): inactive | max (% nic) dopamine release, res α4β2 (α4β2*-nAChR [8]): 33% | potency relative to (−)-PHT at the α4β2*-nAChR (DA release EC50) (α4β2*-nAChR [8]; wild type mice): 10 fold | activity in radioligand binding assay, μ opioid receptor (μ opioid receptor): inactive | agonist potency at α4β2-nAChR compared to α3β4-nAChR (EC50 comparison) (rat α4β2-nAChR): 12 fold | antagonist selectivity for α4β2- relative to α3β4-nAChR (IC50 comparison) (rat α4β2-nAChR): 15 fold | antagonist selectivity for α4β2- relative to α7-nAChR (IC50 comparison) (rat α4β2-nAChR): 45 fold | antagonism (% of EC50 ACh remaining) α4β2 (rat α4β2-nAChR): 17 ± 3% | agonist activity α4β2 Emax (% ACh) (rat α4β2-nAChR; [16]): 4.6 % ACh and 4.6 ± 0.4 % ACh | EC50 (rat α4β2-nAChR; read-out: agonist activity α4β2 EC50, concentration–response curve): 4000 ± 1000 nM | IC50 (rat α4β2-nAChR): 16000 ± 3000 nM | preference scores in comparison to nicotine alone (ICR mice [9]; pretreatment 1 mg/kg): significantly reduced | activity in radioligand binding assay, κ opioid receptor (κ opioid receptor): inactive | antagonism (% of EC50 ACh remaining) α3β4 (rat α3β4-nAChR): 93 ± 3% | agonist activity α3β4 Emax (% ACh) (rat α3β4-nAChR; [16]): 8.4 % ACh and 8.4 ± 0.5 % ACh | EC50 (rat α3β4-nAChR; read-out: agonist activity α3β4 EC50, concentration–response curve): 50000 ± 6000 nM | IC50 (rat α3β4-nAChR): 242000 ± 13000 nM | inhibition of specific [125I]RTI-55 binding to the NET (NET): 61% | activity in radioligand binding assay, SERT (SERT): inactive | activity in radioligand binding assay, 5HT1A (5HT1A): inactive | antagonism (% of EC50 ACh remaining) α7 (rat α7-nAChR): 87± 1% | IC50 (rat α7-nAChR): 720000 ± 290000 nM | activity in locomotor-activity test (mouse [10]): weak activity | activity in radioligand binding assay, DAD1 (DAD1): inactive | activity in radioligand binding assay, 5HT2C (5HT2C): inactive | max (% nic) dopamine release, α6β2 in α5KO (α6β2*-nAChR in α5KO): 125% | EC50 (α6β2*-nAChR in α5KO): 200 nM | EC50 (α4β2-nAChR; read-out: EC50 at α4β2-nAChR): 5500 nM | intrinsic activity at α4β2-nAChR (α4β2-nAChR; versus full agonist acetylcholine (1 mM)): 17% | activity in radioligand binding assay, DAD3 (DAD3): inactive | activity in radioligand binding assay, DAT (DAT): inactive | CPP scores (ICR mice [11]; 3 mg/kg s.c., 15 min before conditioning): significantly increased | Ki (α6β2*-nAChR [12]): 28 nM | activity in hypothermia test (mouse [13]): weak activity | affinity relative to (−)-PHT for inhibition of [3H]epibatidine binding (nAChRs): 266 times | Ki (nAChRs): 1.29 nM | activity at off site targets in 62 receptor/enzyme screen (NovaScreen) [14]: inactive | max (% nic) dopamine release, sens α6β2 (α6β2*-nAChR [15]): 94% | potency relative to (−)-PHT at the α6β2*-nAChR (DA release EC50) (α6β2*-nAChR [15]; wild type mice): 30 fold | max (% nic) dopamine release, α4β2 in α5KO* (α4β2*-nAChR in α5KO): 13% | EC50 (α4β2*-nAChR in α5KO): 2000 nM | activity in radioligand binding assay, δ opioid receptor (δ opioid receptor): inactive

Pyrido[3,4]homotropane [(−)-PHT]
AD50, antagonism of antinociceptive effects of nicotine in the hot-plate test (mouse [6]): 0.8 µg/kg | antinociceptive (agonist) activity in hot-plate test (mouse [6]): inactive | activity in tail-flick test given intrathecally (mouse [7]): inactive | AD50, antagonism of nicotine-induced antinociception in the tail-flick test (mouse [7]; mouse): 0.07 µg/kg | antinociceptive (agonist) activity in tail-flick test (mouse [7]; mouse): inactive | activity in radioligand binding assay, DAD4 (DAD4): inactive | activity in radioligand binding assay, 5HT2A (5HT2A): inactive | activity in radioligand binding assay, DAD2 (DAD2): inactive | max (% nic) dopamine release, res α4β2 (α4β2*-nAChR [8]): 17% | activity in radioligand binding assay, μ opioid receptor (μ opioid receptor): inactive | antagonism (% of EC50 ACh remaining) α4β2 (rat α4β2-nAChR): 41 ± 4% | IC50 (rat α4β2-nAChR): 99000 ± 13000 nM | blockade of nicotine-induced CPP (ICR mice [9]; pretreatment 0.05 mg/kg): completely preventing nicotine preference | activity in radioligand binding assay, κ opioid receptor (κ opioid receptor): inactive | antagonist selectivity for α3β4- relative to α4β2-nAChR (rat α3β4-nAChR): 3 fold | antagonist selectivity for α3β4- relative to α7-nAChR (rat α3β4-nAChR): 11 fold | antagonism (% of EC50 ACh remaining) α3β4 (rat α3β4-nAChR): 32 ± 3% | IC50 (rat α3β4-nAChR): 33000 ± 6000 nM | activity in radioligand binding assay, NET (NET): inactive | activity in radioligand binding assay, SERT (SERT): inactive | activity in radioligand binding assay, 5HT1A (5HT1A): inactive | antagonism (% of EC50 ACh remaining) α7 (rat α7-nAChR): 84± 10% | IC50 (rat α7-nAChR): 353000 ± 34000 nM | activity in locomotor-activity test (mouse [10]): inactive | activity in radioligand binding assay, DAD1 (DAD1): inactive | activity in radioligand binding assay, 5HT2C (5HT2C): inactive | max (% nic) dopamine release, α6β2 in α5KO (α6β2*-nAChR in α5KO): 96% | EC50 (α6β2*-nAChR in α5KO): 2000 nM | activation of currents at α4β2-nAChR (α4β2-nAChR): did not activate currents | activity in radioligand binding assay, DAD3 (DAD3): inactive | activity in radioligand binding assay, DAT (DAT): inactive | induction of significant preference in the CPP test (ICR mice [11]; all doses tested, s.c.): ineffective | Ki (α6β2*-nAChR [12]): 629 nM | activity in hypothermia test (mouse [13]): inactive | Ki (nAChRs): 346 nM | activity at off site targets in 62 receptor/enzyme screen (NovaScreen) [14]: inactive | max (% nic) dopamine release, sens α6β2 (α6β2*-nAChR [15]): 109% | max (% nic) dopamine release, α4β2 in α5KO* (α4β2*-nAChR in α5KO): 10% | EC50 (α4β2*-nAChR in α5KO): 700 nM | activity in radioligand binding assay, δ opioid receptor (δ opioid receptor): inactive

Pyrido[3,4]homotropane [PHT]
Ki (nAChRs): 6.2 nM
